From ChEMBL document CHEMBL1146363, “Synthesis of novel diarylpyrimidine analogues of TMC278 and their antiviral activity against HIV-1 wild-type and mutant strains” (Eur J Med Chem, 2007)

Columns and labels:
[1] = test system: Human immunodeficiency virus 1; assay: Antiviral activity against HIV1 LAI with RT L100I and K103N mutation in MT4 cells by EGFP based replication assay; type: functional, organism-based; settings: Human immunodeficiency virus 1, LAI
Procedure, shortened: (§1)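 MT4-LTR-EGFP indicator cells (EGFP under HIV-1 LTR, induced via Tat) mixed with HIV-1 LAI or LAI-derived RT mutant and serial 4-fold compound dilutions; incubated 37 °C for 3 days. EGFP expression read by argon laser-scanning microscopy. EC50 = concentration inhibiting 50% of virus-induced EGFP signal, by linear interpolation of signal versus log concentration.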

[2] = Selectivity index, ratio of CC50 for human MT4 cells to EC50 for HIV1 LAI; type: functional
[3] = test system: Human immunodeficiency virus 1; assay: Antiviral activity against HIV1 LAI with RT F227C and V106A mutation in MT4 cells by EGFP based replication assay; type: functional, organism-based; settings: Human immunodeficiency virus 1, LAI; procedure, shortened: as §1
[4] = Cytotoxicity against human MT4 cells after 3 days by EGFP based replication assay; type: cell-based
Procedure, shortened: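 Uninfected MT4-CMV-EGFP cells, which express EGFP constitutively, were exposed to serial 4-fold compound dilutions at 37 °C for 3 days. EGFP was read by argon laser-scanning microscopy. CC50 was obtained by linear interpolation of EGFP signal against log concentration.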

[5] = test system: Human immunodeficiency virus 1; assay: Antiviral activity against HIV1 LAI with RT Y181C mutation in MT4 cells by EGFP based replication assay; type: functional, organism-based; settings: Human immunodeficiency virus 1, LAI; procedure, shortened: as §1
[6] = test system: Human immunodeficiency virus 1; assay: Antiviral activity against HIV1 LAI with RT F227C mutation in MT4 cells by EGFP based replication assay; type: functional, organism-based; settings: Human immunodeficiency virus 1, LAI; procedure, shortened: as §1
[7] = test system: Human immunodeficiency virus 1; assay: Antiviral activity against HIV1 LAI with RT K103N mutation in MT4 cells by EGFP based replication assay; type: functional, organism-based; settings: Human immunodeficiency virus 1, LAI; procedure, shortened: as §1
[8] = test system: Human immunodeficiency virus 1; assay: Antiviral activity against HIV1 LAI with RT L100I mutation in MT4 cells by EGFP based replication assay; type: functional, organism-based; settings: Human immunodeficiency virus 1, LAI
Procedure, shortened: (§2)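 MT4-LTR-EGFP indicator cells (EGFP under HIV-1 LTR, induced via Tat) mixed with HIV-1 LAI or LAI-derived RT mutant and serial 4-fold compound dilutions; incubated 37 °C for 3 days. EGFP expression read by argon laser-scanning microscopy.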

[9] = test system: Human immunodeficiency virus 1; assay: Antiviral activity against HIV1 LAI with RT K103N and Y181C mutation in MT4 cells by EGFP based replication assay; type: functional, organism-based; settings: Human immunodeficiency virus 1, LAI; procedure, shortened: as §1
[10] = test system: Human immunodeficiency virus 1; assay: Antiviral activity against HIV1 LAI with RT Y188L mutation in MT4 cells by EGFP based replication assay; type: functional, organism-based; settings: Human immunodeficiency virus 1, LAI; procedure, shortened: as §1
[11] = test system: Human immunodeficiency virus 1; assay: Antiviral activity against wild type HIV1 LAI infected in MT4 cells by EGFP based replication assay; type: functional, organism-based; settings: Human immunodeficiency virus 1, LAI; procedure, shortened: as §2
[12] = Half life in Beagle dog at 10 mg/kg, po after 23 hrs; type: ADME, organism-based, Canis lupus familiaris; design: dose 10 mg/kg, route oral; settings: in vivo
[13] = AUC in Wistar rat at 10 mg/kg, po; type: ADME, organism-based; design: dose 10 mg/kg, route oral; settings: plasma
[14] = Metabolic stability in human liver microsomes after 15 mins; type: ADME, Microsome; settings: read-out: Stability
Procedure, shortened: (§3)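 Liver microsomes were the 100,000×g pellet of S9 from tissue homogenized in 0.1 M phosphate, pH 7.4. Incubations contained 1 mg/mL protein in 0.1 M phosphate pH 7.4 with an NADPH-generating system, plus a heat-inactivated control. After 5 min preincubation at 37 °C, NADP started the reaction, which ran 15 min and was stopped with DMSO or acetonitrile. Duplicates, LC-MS; fraction remaining relative to T=0.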

[15] = Metabolic stability in rat liver microsomes after 15 mins; type: ADME, Microsome; settings: read-out: Stability; procedure, shortened: as §3
[16] = Cmax in Wistar rat at 10 mg/kg, po; type: ADME, organism-based; design: dose 10 mg/kg, route oral; settings: in vivo
[17] = Metabolic stability in dog liver microsomes after 15 mins; type: ADME, Canis lupus familiaris, Microsome; settings: read-out: Stability; procedure, shortened: as §3
[18] = Cmax in Beagle dog at 10 mg/kg, po; type: ADME, organism-based, Canis lupus familiaris; design: dose 10 mg/kg, route oral; settings: in vivo
[19] = AUC in Beagle dog at 10 mg/kg, po; type: ADME, organism-based, Canis lupus familiaris; design: dose 10 mg/kg, route oral; settings: plasma
[20] = Half life in Wistar rat at 10 mg/kg, po after 6 hrs; type: ADME, organism-based; design: dose 10 mg/kg, route oral; settings: in vivo

Row | Compound | EC50 [1] | Ratio CC50/EC50 [2] | EC50 [3] | CC50 at 72 h [4] | EC50 [5] | EC50 [6] | EC50 [7] | EC50 [8] | EC50 [9] | EC50 [10] | EC50 [11] | half-life [12] | AUC [13] | remaining at 0.25 h [14] | remaining at 0.25 h [15] | Cmax [16] | remaining at 0.25 h [17] | Cmax [18] | AUC [19] | half-life [20]
1 | Cc1cc(/C=C/C#N)cc(C)c1Oc1ccnc(Nc2ccc(C#N)cc2)n1 | 3.7 nM | 28302 | 0.6 nM | > 25000 nM | 3.2 nM | 0.7 nM | 0.2 nM | 0.6 nM | 4.3 nM | 1.6 nM | 0.9 nM | – | – | – | – | – | – | – | – | –
2 | CCc1cc(/C=C/C#N)cc(C)c1Nc1ccnc(Nc2ccc(C#N)cc2)n1 | 8.2 nM | 841 | 0.9 nM | 2550 nM | 4 nM | 1.1 nM | 0.5 nM | 0.9 nM | 5.3 nM | 2.6 nM | 3 nM | – | – | – | – | – | – | – | – | –
3 | CC(C)Nc1cccnc1N1CCN(C(=O)c2cc3cc(NS(C)(=O)=O)ccc3[nH]2)CC1 [DELAVIRDINE] | 20600 nM | >550 | 721 nM | 67200 nM | 9040 nM | 4560 nM | 10200 nM | 9530 nM | 38400 nM | 1020 nM | 122 nM | – | – | – | – | – | – | – | – | –
4 | O=C1Nc2ccc(Cl)cc2C(C#CC2CC2)(C(F)(F)F)O1 (single isomer, unassigned) [EFAVIRENZ] | 1460 nM | – | 4.1 nM | 32300 nM | 3.9 nM | 46.9 nM | 46.4 nM | 31 nM | 55 nM | 55 nM | – | – | – | – | – | – | – | – | – | –
5 | Cc1cc(/C=C/C#N)ccc1N(C)c1ccnc(Nc2ccc(C#N)cc2)n1 | 104 nM | 11351 | 1.5 nM | 11600 nM | 12 nM | 1 nM | 0.7 nM | 2.5 nM | 160 nM | 16.8 nM | 1 nM | – | – | – | – | – | – | – | – | –
6 | Cc1cc(/C=C/C#N)ccc1Nc1ccnc(Nc2ccc(C#N)cc2)n1 | 479 nM | >29372 | 1.2 nM | > 25000 nM | 13.4 nM | 1.2 nM | 0.6 nM | 9.2 nM | 89.6 nM | 43.6 nM | 0.9 nM | – | – | – | – | – | – | – | – | –
7 | Cc1ccnc2c1NC(=O)c1cccnc1N2C1CC1 [NEVIRAPINE] | 3530 nM | – | 2700 nM | 31600 nM | 7080 nM | 827 nM | 1980 nM | – | 14500 nM | 5910 nM | 33.3 nM | – | – | – | – | – | – | – | – | –
8 | COc1cc(/C=C/C#N)cc(Cl)c1Nc1ccnc(Nc2ccc(C#N)cc2)n1 | 15.8 nM | 3981 | 0.3 nM | 398 nM | 1 nM | 0.8 nM | 0.3 nM | 0.2 nM | 2 nM | 2.5 nM | 0.1 nM | 14.5 h | 410 ng·h/mL | 26% | 53% | 199 ng/mL | 58% | 2180 ng/mL | 44500 ng·h/mL | 3.83 h
9 | Cc1cc(/C=C/C#N)cc(C)c1Nc1ccnc(Nc2ccc(C#N)cc2)n1 [RILPIVIRINE] | 7.5 nM | – | 0.5 nM | 2000 nM | […] | 0.5 nM | […] | 0.5 nM | 3.2 nM | 1.2 nM | – | 23 h | 9650 ng·h/mL | 26% | 73% | 1940 ng/mL | 65% | 1050 ng/mL | […] | […]
10 | Cc1cc(/C=C/C#N)cc(C(C)C)c1Nc1ccnc(Nc2ccc(C#N)cc2)n1 | 38.3 nM | 2947 | 3.2 nM | 11800 nM | 11.1 nM | 3.9 nM | 1.3 nM | 3.1 nM | 10.6 nM | 3.8 nM | 4 nM | – | – | – | – | – | – | – | – | –
11 | Cc1cc(/C=C/C#N)cc(Cl)c1Nc1ccnc(Nc2ccc(C#N)cc2)n1 | 6.6 nM | 3316 | 0.5 nM | 2610 nM | 2.3 nM | 0.5 nM | 0.1 nM | 0.4 nM | 4.1 nM | 2.3 nM | 0.8 nM | 14.5 h | 910 ng·h/mL | 39% | 72% | 182 ng/mL | 60% | 1040 ng/mL | 17600 ng·h/mL | 3.54 h
12 | N#C/C=C/c1ccc(Nc2ccnc(Nc3ccc(C#N)cc3)n2)cc1 | 6440 nM | >737 | 76.1 nM | > 25000 nM | 1520 nM | 98.4 nM | 57.7 nM | 585 nM | 3950 nM | 303 nM | 33.9 nM | – | – | – | – | – | – | – | – | –
13 | COc1cc(/C=C/C#N)cc(C)c1Nc1ccnc(Nc2ccc(C#N)cc2)n1 | 21.1 nM | 846 | 0.3 nM | 633 nM | 1.9 nM | 0.3 nM | < 0.1 nM | 0.5 nM | 4.3 nM | 0.9 nM | 0.7 nM | – | – | – | – | – | – | – | – | –
14 | Cc1cc(/C=C\C#N)cc(C)c1Sc1ccnc(Nc2ccc(C#N)cc2)n1 | 79.2 nM | >6821 | 1.1 nM | > 25000 nM | 5.8 nM | 1.4 nM | 0.7 nM | 2.6 nM | 18.6 nM | 2.8 nM | 3.7 nM | – | – | – | – | – | – | – | – | –
